Assay outcomes (PubChem BioAssay)
The list is not random: actives were taken first. Their share in the collection is about 1.8%.
ATG4B inhibitor – ATG4B (human) cysteine protease inhibition; actives 0.51% (n = 340,000); Q9Y4P1; inhibition, % at 8.33 µM; ATG4B cleavage of LC3-PLA2, NBD-HPC fluorescence, 1 h; in the data active = inhibition above about 40%
HKDC1 inhibitor – inhibitors of human hexokinase HKDC1 | Q2TB90 | recombinant HKDC1, G6PDH/diaphorase resazurin coupled fluorescence | inhibition, % at 20 µM | actives 0.16% (n = 340,000);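 active = inhibition above about 35% when tested at 20 µM, limit read from the data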
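Incubation: 90 min at room temperature in dark / Material: recombinant HKDC1 (HK5) hexokinase enzyme, produced in-house / Quantity: enzyme 5 µg/mL final / Compound: one dose of 20 µM, 1% DMSO / Reagent: glucose and ATP substrates / Buffer or medium: Tris pH 8.0 buffer with MgCl2, Tween-20, BSA, BME / Technique: resorufin fluorescence at 613 nm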
HDAC3 inhib – inhibitors of human histone deacetylase 3. O15379. recombinant HDAC3, fluorogenic peptide/trypsin coupled, fluorescence. inhibition, % at 8.3 µM. actives 0.15% (n = 320,000); in the data active = inhibition above about 26%, passing the limit was not always enough
Target sequence (O15379 whole entry, looked up): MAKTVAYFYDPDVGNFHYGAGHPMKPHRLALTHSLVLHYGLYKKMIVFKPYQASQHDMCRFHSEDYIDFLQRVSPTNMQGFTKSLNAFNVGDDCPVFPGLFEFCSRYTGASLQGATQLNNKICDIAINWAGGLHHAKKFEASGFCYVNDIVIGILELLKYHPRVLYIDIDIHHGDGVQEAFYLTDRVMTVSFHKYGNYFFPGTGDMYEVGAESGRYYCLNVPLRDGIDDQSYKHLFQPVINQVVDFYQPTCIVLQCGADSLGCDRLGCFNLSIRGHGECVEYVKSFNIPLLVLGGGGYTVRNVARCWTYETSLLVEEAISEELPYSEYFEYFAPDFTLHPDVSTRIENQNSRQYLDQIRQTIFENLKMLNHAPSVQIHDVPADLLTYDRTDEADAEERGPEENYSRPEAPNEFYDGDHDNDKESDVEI
A1 inh – inhibitors of the anti-apoptotic protein A1, read as caspase activation; MEF A1-2A-BIM cells, Caspase-Glo 3/7 luminescence, 3 h; percent of clofoctol response, vehicle zero; caspase activation, % (test concentration not listed); actives 0.066% (n = 330,000);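 active = over half of replicate activation scores above 10%, or exactly half above 10 with the replicate mean above 10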
AI-2 QS mod – modulators of Vibrio harveyi AI-2 quorum sensing system. Vibrio harveyi JMH597 AI-2 luminescence/OD600 ratio, 9 h; stronger effect = lower value; strain lacks LuxN and CqsS sensors; 0 = neutral-control median. activity change, % at 7.5 µM. actives 0.4% (n = 300,000); in the data active = activity change below about -75%, passing the limit was not always enough;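 note: luminescence divided by OD600 gain over 9 h not by final OD600 alone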
LANA-H2B inh – blocks KSHV LANA binding to histone H2A/H2B; cell-free LANA-H2A/H2B peptide, fluorescence polarization; inhibition, % (no concentration beside the values); actives 0.6% (n = 320,000); AID 2629; in the data active = inhibition mostly above about 10%, no sharp cut-off; inactive = mostly below about 6.7%
ATG4B confirm – confirmation of human ATG4B inhibitors; shares compounds with ATG4B inhibitor; ATG4B protease fluorescent substrate cleavage assay; inhibition, % at 8.33 µM; actives 92% (n = 320); AID 504757; in the data active = inhibition above about 39%
PLA2 counter – PLA2 (human) inhibition in ATG4B counter-screen. shares compounds with ATG4B inhibitor. purified PLA2, NBD-C6-HPC fluorescence, 45 min. inhibition, % at 8.33 µM. actives 66% (n = 1,600). AID 588402; in the data active = inhibition above about 50%
Target sequence (P04054 whole entry, looked up): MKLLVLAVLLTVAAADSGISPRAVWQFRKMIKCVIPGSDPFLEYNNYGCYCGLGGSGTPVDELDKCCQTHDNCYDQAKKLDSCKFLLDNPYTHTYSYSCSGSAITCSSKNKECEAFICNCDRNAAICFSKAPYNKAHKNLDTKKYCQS
Numbers stand for hits; n = inactive; u = inconclusive; x = not tested or not shown.

SMILES	ATG4B inhibitor	HKDC1 inhibitor	HDAC3 inhib	A1 inh	AI-2 QS mod	LANA-H2B inh	PLA2 counter	others
O=C(CS(=O)(=O)c1c[nH]c2ccccc12)N1CCc2ccccc21	n	n	n	n	n	n	x
O=C(C1CC=CCC1)N1CCN(S(=O)(=O)c2ccc(F)cc2)CC1 (stereo not given)	n	n	x	x	x	x	x
COc1cccc(-n2c(SCc3cc(=O)oc4cc(O)c(O)cc34)nc3ccccc3c2=O)c1	99	n	n	n	n	n	100
CCN(Cc1ccc2c(c1)OCO2)C(=O)CSc1nc(C)nc2sc(C)c(C)c12	58	n	n	n	x	n	75
COc1ccc(CN2C(=O)c3ccccc3C(/C=N\OCc3ccc(F)cc3)C2=O)cc1 (stereo not given)	60	n	n	n	n	n	75
COc1ccc(CNC[C@H]2O[C@@H](n3cnc4c(N)ncnc43)[C@H](O)[C@@H]2O)cc1OC	n	n	n	n	x	x	x
Oc1ccccc1C1SC(c2ccccc2O)SC(c2ccccc2O)S1 (stereo not given)	63	n	x	x	x	x	n
CNC(=O)c1cn2c3c(ccc(Cl)c3c1=O)OC(C)C2 (stereo not given)	n	n	x	x	x	x	x
Cc1ccc(C)c(C(=O)CN2C(=O)NC3(CCCCCC3)C2=O)c1	n	n	x	x	x	x	x
COc1ccc(CCN2C(=S)N(C)C(=O)C2CC(=O)Nc2ccc(F)cc2)cc1 (stereo not given)	43	n	n	n	n	n	56
CSc1cccc(NC(=O)Cn2cnc(S(=O)(=O)N3CCCC3)c2)c1	n	n	n	n	n	n	x
N#Cc1cnn(-c2nc(SCc3ccccc3)nc3sc4c(c23)CCCC4)c1N	43	n	n	n	n	n	59
O=C(Nc1ccccc1C(=O)O)/C(=C/c1ccc([N+](=O)[O-])cc1)NC(=O)c1ccc(Br)o1	n	n	n	n	n	n	x
CCOc1ccccc1CNCC1CCCO1 (stereo not given)	n	n	n	n	n	n	x
CC1=NC(C)(C)CC2CCC(O)C12 (stereo not given)	n	n	x	x	x	x	x
COc1ccc(S(=O)(=O)N2CCC(C(=O)N3CCc4ccccc4C3)CC2)cc1C	56	n	n	n	n	n	50
Cc1c(C(=O)Nc2nccs2)sc2nc(-c3cccs3)cc(C(F)(F)F)c12	50	n	n	n	n	n	n
Cc1[nH]c2ccccc2c1NC(=O)CN1CCN(C(=O)c2ccco2)CC1	n	n	n	n	n	n	x
Cc1ccc(CN(c2ccc(C(=O)N3CCc4ccccc4C3)cc2)S(C)(=O)=O)cc1	56	n	n	n	n	n	60
C(#Cc1ccccc1)C[N+]1(CC#Cc2ccccc2)CCCC1	n	n	n	n	n	n	x
Cc1cc(C(=O)N/N=C\c2cc(C(C)(C)C)ccc2O)n[nH]1	47	n	n	n	n	n	55
COc1ccc(Cl)cc1NC(=O)Nc1cccc([N+](=O)[O-])c1C	78	n	n	n	n	n	86
CCCCNC(=O)CCCCn1c(=S)[nH]c2c([nH]c3ccc(OC)cc32)c1=O	n	n	n	n	n	n	x
Cc1ccc2cc3cc(C(=O)N4CC(C)CC(C)C4)oc3nc2c1 (stereo not given)	45	n	n	n	n	n	57
O=C(Cn1nnc(-c2ccc(S(=O)(=O)N3CCCC3)cc2)n1)Nc1ccccc1-n1cccc1	54	n	n	n	n	n	62
SMILES	ATG4B inhibitor	HKDC1 inhibitor	HDAC3 inhib	A1 inh	AI-2 QS mod	LANA-H2B inh	PLA2 counter	others
COc1ccc(OCCCC(=O)OCC(=O)Nc2sccc2C(N)=O)cc1	n	n	x	n	n	x	x
N#C/C(=N\Nc1cccc([N+](=O)[O-])c1)C(=O)c1ccc(Br)cc1	57	n	n	n	n	n	80
O=C(CSc1nnc(-c2ccccn2)n1Cc1ccccc1)N1CCOCC1	n	n	n	n	n	n	x
Cc1cc2nccnc2cc1C	n	n	x	x	x	x	x
CCCCC(NC(=O)Cc1c(C)c2cc3c(C)c(C)oc3c(C)c2oc1=O)C(=O)O (stereo not given)	n	n	n	n	n	n	x
CC(=O)COc1ncnc2c(Cl)cc(Cl)cc12	n	n	n	n	n	n	x
O=C1Nc2cc(C(=O)N3CCc4ccccc4C3)ccc2S/C1=C\c1ccccc1	73	n	n	n	n	n	78
Cc1nc(S/C(=C\c2ccc(OCc3ccccc3Cl)cc2)C(=O)O)n[nH]1	94	n	n	n	x	n	83
O=C(CSc1ccc(Cl)cc1)Nc1ccccc1Oc1ccccc1	40	n	x	n	n	n	n
NC(=O)Cc1ccc(Nc2nnc(-c3ccc(O)cc3)c3ccccc23)cc1	92	n	u	n	n	n	91
CCOC(=O)c1nn(C)c(=S)n(C)c1=O	n	n	x	x	x	x	x
Fc1ccc(CCNC(=S)Nc2ccc(F)c(Cl)c2)cc1	44	n	n	n	n	n	n	ATG4B confirm=58
COc1cc(OC)cc(-c2nc3ccccc3c(=O)n2OC(=O)c2ccccc2C)c1	45	n	n	n	n	n	n	ATG4B confirm=67
CC(c1ccccc1)N1C(=O)c2cccnc2C1=O (stereo not given)	n	n	n	n	n	n	x
CN(C)S(=O)(=O)c1ccc2[nH]cc(/C=C/c3nc4ccccc4c(=O)n3-c3ccccc3)c2c1	42	n	n	n	n	n	n	ATG4B confirm=105
CC(C)CCOc1ccc(/C=C2\CCn3c2nc2cc(C(=O)O)ccc2c3=O)cc1	97	n	x	x	x	x	92
O=C(CSc1nc2ccccc2n1CC(=O)N1CCCCC1)N1CCCCC1	n	n	n	n	n	n	x
CC(C)NC(=O)CSc1ccccc1C(=O)N1CCN(S(=O)(=O)Cc2ccccc2)CC1	n	n	x	x	x	x	x
Nc1c(S(=O)(=O)O)cc(NC(=O)c2ccccc2)c2c1C(=O)c1ccccc1C2=O	76	n	n	n	n	n	68
Cc1ccc(-c2nnc(Nc3ccc(CC(N)=O)cc3)c3ccccc23)cc1S(=O)(=O)NCCO	84	n	n	n	n	n	87
CN(C)S(=O)(=O)c1cccc(C(=O)OCC(=O)c2ccc3c(c2)NC(=O)CO3)c1	n	n	n	n	n	n	x
Cc1cc2c(cc1C)CSC(c1ccccc1O)SC2	n	n	n	n	n	n	x
C=CCN(C(=O)c1csnn1)C(C(=O)NCc1ccccc1)c1cccs1 (stereo not given)	n	n	n	n	n	n	x
